Data on eight molecules can be found in ChEMBL document CHEMBL1240321, “Cyclostreptin binds covalently to microtubule pores and lumenal taxoid binding sites” (Nat Chem Biol, 2007).

Active and inactive are the calls of the source. The calls are words filed in the database; no cut-off is given here.

Assay [1] can be described thus: Displacement of [3H]paclitaxel from microtubule assessed as bound radioligand level at 20 uM treated before radioligand addition by competitive binding assay.
Assay [2] is described as follows: Binding affinity to microtubule.
The nature of assay [3]: Displacement of [3H]epothilone B from microtubule assessed as bound radioligand level at 20 uM treated before radioligand addition by competitive binding assay.
Assay [4] in a line: Displacement of [3H]discodermolide from microtubule assessed as bound radioligand level at 20 uM treated after radioligand addition by competitive binding assay.
A short description of assay [5]: Displacement of [3H]discodermolide from microtubule assessed as bound radioligand level at 20 uM treated before radioligand addition by competitive binding assay.
Assay [6] is described as follows: Displacement of [3H]paclitaxel from microtubule assessed as bound radioligand level at 20 uM treated after radioligand addition by competitive binding assay.
The nature of assay [7]: Displacement of [3H]epothilone B from microtubule assessed as bound radioligand level at 20 uM treated after radioligand addition by competitive binding assay.
For assay [8], the system named is A549. Description: Cytotoxicity against human A549 cells. In kind it is functional, cell-based.
Assay [9] deals with A2780. Kind of assay: Cytotoxicity against human A2780 cells. In kind it is functional, cell-based.
The nature of assay [10]: Cytotoxicity against human A2780-1A9 cells. In kind it is functional, cell-based.
Assay [11] is described as follows: Cytotoxicity against human A2780AD cells. In kind it is functional, cell-based. As to conditions: A2780 ADR.
Assay [12] can be described thus: Binding affinity to microtubule pretreated with cyclostreptin. In outline:
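Glutaraldehyde-crosslinked microtubules (60 µM) were preincubated overnight at 22 °C with 66 µM cyclostreptin in GAB (3.4 M glycerol, 10 mM NaPi, 1 mM EGTA, 6 mM MgCl2, pH 6.7) plus 0.1 mM GTP, then dialyzed 5 h against the same buffer. Flutax-2 (50 nM) was titrated with these microtubules, and the association constant for Flutax-2 binding was calculated.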

Assay [13] relates to PtK2. Description: Displacement of Flutax-2 from microtubule in potoroo PtK2 cells at 100 uM. As to conditions: Potorous tridactylus.
The nature of assay [14]: Micronucleation in potoroo PtK2 cells at 10 uM treated for 7 hrs followed by compound washout measured after 48 hrs by flow cytometry. As to conditions: Potorous tridactylus.
Assay [15] can be described thus: Induction of micronucleation in potoroo PtK2 cells at 5 uM after 7 hrs by flow cytometry. Format: functional, Potorous tridactylus.
Assay [16] has as its system A2780. Description: Induction of mitotic cell cycle arrest in human A2780 cells assessed as accumulation at S phase at 15 nM after 24 hrs by flow cytometry (Rvb= 17.5%). In kind it is functional.
In assay [17] the test system is PtK2. Description: Induction of microtubule bundle formation in potoroo PtK2 cells at 5 uM after 7 hrs by flow cytometry. Format: cell-based. Conditions: Potorous tridactylus.
In assay [18] the test system is A2780. Kind of assay: Induction of mitotic cell cycle arrest in human A2780 cells assessed as accumulation of cells at SubG1 phase at 15 nM after 24 hrs by flow cytometry (Rvb= 2.5%). In kind it is functional.
Assay [19] deals with A2780. Description: Induction of mitotic cell cycle arrest in human A2780 cells assessed as accumulation of cells at G2+M phase at 15 nM after 24 hrs by flow cytometry (Rvb= 20%). Format: functional.
Assay [20] can be described thus: Cytotoxicity against human 1A9PTX10 cells. Format: functional, cell-based. Conditions: 1A9/ptx-10.
The nature of assay [21]: Induction of micronucleation in potoroo PtK2 cells at 2 uM after 7 hrs by flow cytometry. Format: functional, Potorous tridactylus.
Assay [22] has as its system A2780. Kind of assay: Induction of mitotic cell cycle arrest in human A2780 cells assessed as accumulation of cells at G1/G0 phase at 15 nM after 24 hrs by flow cytometry (Rvb= 60%). Format: functional.
Assay [23] is described as follows: Induction of mitotic cell cycle arrest at G1/G0 phase in potoroo PtK2 cells 10 uM after 7 hrs by flow cytometry (Rvb= 60%). In kind it is functional, Potorous tridactylus.
Assay [24] relates to A549. Kind of assay: Induction of mitotic cell cycle arrest in human A549 cells assessed as accumulation of cells at G1/G0 phase at 20 nM after 24 hrs by flow cytometry (Rvb= 39.2%). Format: functional.
Assay [25] has as its system A549. Description: Induction of mitotic cell cycle arrest in human A549 cells assessed as accumulation of cells at SubG1 phase at 20 nM after 24 hrs by flow cytometry (Rvb= 25%). Format: functional.
The subject of assay [26] is PtK2. Description: Induction of microtubule bundle formation in potoroo PtK2 cells at 10 uM treated for 7 hrs followed by compound washout measured after 48 hrs. As to conditions: Potorous tridactylus.
Assay [27] can be described thus: Induction of micronucleation in potoroo PtK2 cells at 10 uM after 7 hrs by flow cytometry. Format: functional, Potorous tridactylus.
The subject of assay [28] is PtK2. Kind of assay: Induction of micronucleation in potoroo PtK2 cells at 10 uM after 7 hrs by flow cytometry. As to conditions: Potorous tridactylus.
The test system of assay [29] is PtK2. Kind of assay: Induction of microtubule bundle formation in potoroo PtK2 cells at 2 uM after 7 hrs by flow cytometry. In kind it is cell-based. As to conditions: Potorous tridactylus.
Assay [30] can be described thus: Cytotoxicity against human 1A9PTX22 cells. In kind it is functional, cell-based. As to conditions: 1A9/ptx-22.
Assay [31] relates to A549. Description: Induction of mitotic cell cycle arrest in human A549 cells assessed as accumulation of cells at G2+M phase at 20 nM after 24 hrs by flow cytometry (Rvb= 19.6%). Format: functional.
Assay [32] is described as follows: Induction of mitotic cell cycle arrest in human A2780AD cells assessed as accumulation of cells at G2+M phase at 5 uM after 24 hrs by flow cytometry (Rvb= 20.5%). Format: functional, A2780 ADR.
The subject of assay [33] is A2780. Description: Cytotoxicity against human A2780 cells at 5 uM. In kind it is functional, cell-based.
Assay [34] relates to A2780. Kind of assay: Induction of mitotic cell cycle arrest in human A2780 cells assessed as accumulation of cells at SubG1 phase at 5 uM after 24 hrs by flow cytometry (Rvb= 2.5%). In kind it is functional.
The nature of assay [35]: Induction of mitotic cell cycle arrest in human A2780AD cells assessed as accumulation of cells at G1/G0 phase at 5 uM after 24 hrs by flow cytometry (Rvb= 59.2%). Format: functional, A2780 ADR.
For assay [36], the system named is A2780. Kind of assay: Induction of mitotic cell cycle arrest in human A2780 cells assessed as accumulation of cells at G2+M phase at 5 uM after 24 hrs by flow cytometry (Rvb= 20%). In kind it is functional.
Assay [37] is described as follows: Induction of mitotic cell cycle arrest in human A2780AD cells assessed as accumulation at S phase at 5 uM after 24 hrs by flow cytometry (Rvb= 16.2%). Format: functional, A2780 ADR.
The next assay has as its system A2780-1A9. Kind of assay: Cytotoxicity against human A2780-1A9 cells at 5 uM. In kind it is functional, cell-based.
Assay [38] can be described thus: Induction of mitotic cell cycle arrest in human A2780AD cells assessed as accumulation of cells at SubG1 phase at 5 uM after 24 hrs by flow cytometry (Rvb= 4.1%). In kind it is functional, A2780 ADR.
The next assay deals with 1A9/ptx-22. Description: Cytotoxicity against human 1A9PTX22 cells at 5 uM. Format: functional, cell-based.
The test system of assay [39] is A2780. Kind of assay: Induction of mitotic cell cycle arrest in human A2780 cells assessed as accumulation at S phase at 5 uM after 24 hrs by flow cytometry (Rvb= 17.5%). In kind it is functional.
For assay [40], the system named is A2780. Description: Induction of mitotic cell cycle arrest in human A2780 cells assessed as accumulation of cells at G1/G0 phase at 5 uM after 24 hrs by flow cytometry (Rvb= 60%). Format: functional.
The test system of assay [41] is A549. Description: Cytotoxicity against human A549 cells at 5 uM. In kind it is functional, cell-based.
In another assay the test system is A2780 ADR. Kind of assay: Cytotoxicity against human A2780AD cells at 5 uM. Format: functional, cell-based.
The test system of a further assay is 1A9/ptx-10. Kind of assay: Cytotoxicity against human 1A9PTX10 cells at 5 uM. In kind it is functional, cell-based.

With `C/C(=C\c1csc(C)n1)[C@@H]1C[C@@H]2O[C@@H]2CCC[C@H](C)[C@H](O)[C@@H](C)C(=O)C(C)(C)[C@@H](O)CC(=O)O1` [EPOTHILONE A], the Activity was 49% in [1]; 49% in assay [3]; 95% in assay [4]; 96% in assay [5]; 46% in [6]; 49% in assay [7]. The molecule further gave a Kd in [2] of 28 nM.

As for `C=C/C=C\[C@H](C)[C@H](OC(N)=O)[C@@H](C)[C@H](O)[C@@H](C)C/C(C)=C\[C@H](C)[C@@H](O)[C@@H](C)/C=C\[C@@H](O)C[C@@H]1OC(=O)[C@H](C)[C@@H](O)[C@H]1C` [DISERMOLIDE], in assay [2], the affinity, expressed as Kd, was 0.18 nM. Also, the Activity was determined as 27% in assay [4] and 31% in [5].

For `CC(=O)O[C@@]12CO[C@@H]1C[C@H](O)[C@@]1(C)C(=O)[C@H](O)C3=C(C)[C@@H](OC(=O)[C@H](O)[C@@H](NC(=O)OC(C)(C)C)c4ccccc4)C[C@@](O)([C@@H](OC(=O)c4ccccc4)[C@H]21)C3(C)C` [DOCETAXEL], the IC50 with A549 [8] amounted to 7.2 nM; with A2780 [9], 0.5 nM; in [10], 0.6 nM; in assay [11], 285 nM.

`CC(=O)O[C@H]1C(=O)[C@]2(C)[C@@H](OC(=O)[C@H](C)NC(=O)c3ccc(-c4c5cc(F)c(=O)cc-5oc5cc(O)c(F)cc45)c(C(=O)O)c3)C[C@H]3OC[C@@]3(OC(C)=O)[C@H]2[C@H](OC(=O)c2ccccc2)[C@]2(O)C[C@H](OC(=O)[C@H](O)[C@@H](NC(=O)c3ccccc3)c3ccccc3)C(C)=C1C2(C)C` [FLUTAX 2] displayed a Kd in assay [2] of 14 nM. Also, in assay [12], the result was inactive.

Molecule `CC(=O)O[C@H]1C(=O)[C@@]2(C)[C@H]([C@H](OC(=O)c3ccccc3)[C@]3(O)C[C@H](OC(=O)[C@H](O)[C@@H](NC(=O)c4ccccc4)c4ccccc4)C(C)=C1C3(C)C)[C@]1(OC(C)=O)CO[C@@H]1C[C@@H]2O` [PACLITAXEL] came in with a Kd in [2] of 70 nM. Moreover, the outcome in the assay with PtK2 [13] and in the assay on PtK2 [26] was Active. In [14], this molecule returned an Activity at 10 µM of 40%. Besides, the Activity in assay [15] came out at 4%; in the assay on A2780 [16] it was 7%; in the assay on PtK2 [17] it was 4%; in the assay on A2780 [18] it was 15.7%; with A2780 [19] it was 70.8%; in [21] it was 4%. Further, the Activity stood at 6.5% with A2780 [22]; 50% in assay [23]; 8.4% in the assay with A549 [24]; 36.9% in the assay on A549 [25]; 4% in assay [27]; 4% in the assay with PtK2 [28]. Besides, the Activity was found to be 4% in the assay with PtK2 [29] and 8.85% with A549 [31]. Further, the IC50 in [10] was 1.1 nM; in [20], 30 nM; in assay [11], 900 nM; in assay [30], 19 nM.

In the case of `CC1=C[C@H]2[C@@H](O)[C@H](C)[C@@H](O)[C@@H]2[C@H]2[C@@H]3[C@H]4C(=O)O[C@@H]5CC[C@@](C)(O[C@@H]4[C@@H]5C)[C@@H]3C[C@@H]12`, the Activity in assay [32] is on record as 21.5%; with A2780 [34], 2.8%; in [35], 56.9%; in the assay on A2780 [36] it was 16%; in [37], 19.6%; in assay [38], 2%. Besides, the Activity worked out at 22.5% in the assay on A2780 [39] and 58.7% in the assay on A2780 [40]. Further, the result in the assay with A2780 [33], with A2780-1A9, in the assay with 1A9/ptx-22, in the assay with A549 [41], with A2780 ADR and with 1A9/ptx-10 was inactive.

Regarding `CC1=C[C@H]2[C@@H](O)[C@H](C)[C@@H](O)[C@@H]2[C@H]2[C@H]3[C@@H](C[C@@H]12)[C@@]1(C)CC[C@H]2OC(=O)[C@]34O[C@@]4(O1)[C@@H]2C`, the result in the assay with A2780 [33], in the assay with A2780-1A9, in the assay with 1A9/ptx-22, in the assay on A549 [41], in the assay on A2780 ADR and in the assay with 1A9/ptx-10 was inactive.

On to `C/C(=C\c1csc(C)n1)[C@@H]1C[C@@H]2O[C@]2(C)CCC[C@H](C)[C@H](O)[C@@H](C)C(=O)C(C)(C)[C@@H](O)CC(=O)O1` [PATUPILONE], for which the Activity in [1] turned out to be 33%; in [3], 9%; in assay [4], 76%; in assay [5] it was 79%; in assay [6] it was 31%; in [7], 9%. Besides, the Kd in assay [2] came to 1.3 nM.
